# The source made the active and inactive calls. No cut-off for these calls is given here.
# Experiments:
# SK-MEL-28 = assay: Cytotoxicity against human SK-MEL-28 cells at 10 uM after 48 hrs by sulforhodamine B assay; type: functional, cell-based
# MDA-MB-468 = assay: Cytotoxicity against human MDA-MB-468 cells at 10 uM after 48 hrs by sulforhodamine B assay; type: functional, cell-based
# OVCAR-5 = assay: Cytotoxicity against human OVCAR5 cells at 10 uM after 48 hrs by sulforhodamine B assay; type: functional, cell-based
# PC-3 = assay: Cytotoxicity against human PC3 cells at 10 uM after 48 hrs by sulforhodamine B assay; type: functional, cell-based
# SNB-75 = assay: Cytotoxicity against human SNB75 cells at 10 uM after 48 hrs by sulforhodamine B assay; type: functional, cell-based
# Outline: (§1)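 NCI 60 cancer cell line panel screen run at a single concentration of 10 μM.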
# A498 = assay: Cytotoxicity against human A498 cells at 10 uM after 48 hrs by sulforhodamine B assay; type: functional, cell-based
# UACC-257 = assay: Cytotoxicity against human UACC257 cells at 10 uM after 48 hrs by sulforhodamine B assay; type: functional, cell-based; outline: as §1
# OVCAR-8 = assay: Cytotoxicity against human OVCAR8 cells at 10 uM after 48 hrs by sulforhodamine B assay; type: functional, cell-based
# K562 = assay: Cytotoxicity against human K562 cells at 10 uM after 48 hrs by sulforhodamine B assay; type: functional, cell-based
# T47D = assay: Cytotoxicity against human T47D cells at 10 uM after 48 hrs by sulforhodamine B assay; type: functional, cell-based; outline: as §1
# [1] = target: T1, Aldo-keto reductase family 1 member C3 (Homo sapiens) (UniProt P42330); assay: Inhibition of AKR1C3 in human HL60 cells assessed as potentiation of etoposide-induced cytotoxicity by measuring reduction in cell viability pre-treated with 0.1 to 1 uM compound for 24 hrs followed by 1 uM etoposide exposure for additional 72 hrs by MTS assay; type: cell-based
# T1 sequence (whole entry): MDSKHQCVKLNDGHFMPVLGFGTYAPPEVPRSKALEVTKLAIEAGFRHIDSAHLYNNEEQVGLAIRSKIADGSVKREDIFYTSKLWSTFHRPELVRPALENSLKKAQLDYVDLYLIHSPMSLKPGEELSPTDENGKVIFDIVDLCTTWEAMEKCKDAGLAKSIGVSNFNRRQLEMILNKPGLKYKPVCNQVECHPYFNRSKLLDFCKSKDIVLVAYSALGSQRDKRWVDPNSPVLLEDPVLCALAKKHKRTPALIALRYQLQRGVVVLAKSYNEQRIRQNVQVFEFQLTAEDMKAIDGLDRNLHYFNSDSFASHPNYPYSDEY
# HCC 2998 = assay: Cytotoxicity against human HCC2998 cells at 10 uM after 48 hrs by sulforhodamine B assay; type: functional, cell-based
# SN12C = assay: Cytotoxicity against human SN12C cells at 10 uM after 48 hrs by sulforhodamine B assay; type: functional, cell-based
# MOLT-4 = assay: Cytotoxicity against human MOLT4 cells at 10 uM after 48 hrs by sulforhodamine B assay; type: functional, cell-based
# HOP-92 = assay: Cytotoxicity against human HOP92 cells at 10 uM after 48 hrs by sulforhodamine B assay; type: functional, cell-based
# Malme-3M = assay: Cytotoxicity against human MALME-3M cells at 10 uM after 48 hrs by sulforhodamine B assay; type: functional, cell-based
# 786-0 = assay: Cytotoxicity against human 786-0 cells at 10 uM after 48 hrs by sulforhodamine B assay; type: functional, cell-based
# SF-295 = assay: Cytotoxicity against human SF295 cells at 10 uM after 48 hrs by sulforhodamine B assay; type: functional, cell-based
# UACC-62 = assay: Cytotoxicity against human UACC62 cells at 10 uM after 48 hrs by sulforhodamine B assay; type: functional, cell-based; outline: as §1
# CCRF-CEM = assay: Cytotoxicity against human CCRF-CEM cells at 10 uM after 48 hrs by sulforhodamine B assay; type: functional, cell-based
# NCI-H522 = assay: Cytotoxicity against human NCI-H522 cells at 10 uM after 48 hrs by sulforhodamine B assay; type: functional, cell-based
# OVCAR-3 = assay: Cytotoxicity against human OVCAR3 cells at 10 uM after 48 hrs by sulforhodamine B assay; type: functional, cell-based
# SK-MEL-2 = assay: Cytotoxicity against human SK-MEL-2 cells at 10 uM after 48 hrs by sulforhodamine B assay; type: functional, cell-based
# DU-145 = assay: Cytotoxicity against human DU145 cells at 10 uM after 48 hrs by sulforhodamine B assay; type: functional, cell-based
# MDA-MB-435 = assay: Cytotoxicity against human MDA-MB-435 cells at 10 uM after 48 hrs by sulforhodamine B assay; type: functional, cell-based
# M14 = assay: Cytotoxicity against human M14 cells at 10 uM after 48 hrs by sulforhodamine B assay; type: functional, cell-based
# LOX IMVI = assay: Cytotoxicity against human LOXIMVI cells at 10 uM after 48 hrs by sulforhodamine B assay; type: functional, cell-based
# SR = assay: Cytotoxicity against human SR cells at 10 uM after 48 hrs by sulforhodamine B assay; type: functional, cell-based; outline: as §1
# Hs-578T = assay: Cytotoxicity against human Hs 578T cells at 10 uM after 48 hrs by sulforhodamine B assay; type: functional, cell-based
# U-251 = assay: Cytotoxicity against human U251 cells at 10 uM after 48 hrs by sulforhodamine B assay; type: functional, cell-based; outline: as §1
# IGROV-1 = assay: Cytotoxicity against human IGROV1 cells at 10 uM after 48 hrs by sulforhodamine B assay; type: functional, cell-based
# RXF 393 = assay: Cytotoxicity against human RXF393 cells at 10 uM after 48 hrs by sulforhodamine B assay; type: functional, cell-based
# SK-MEL-5 = assay: Cytotoxicity against human SK-MEL-5 cells at 10 uM after 48 hrs by sulforhodamine B assay; type: functional, cell-based
# RPMI-8226 = assay: Cytotoxicity against human RPMI8226 cells at 10 uM after 48 hrs by sulforhodamine B assay; type: functional, cell-based
# COLO 205 = assay: Cytotoxicity against human COLO205 cells at 10 uM after 48 hrs by sulforhodamine B assay; type: functional, cell-based
# HCT-116 = assay: Cytotoxicity against human HCT116 cells at 10 uM after 48 hrs by sulforhodamine B assay; type: functional, cell-based
# SW-620 = assay: Cytotoxicity against human SW620 cells at 10 uM after 48 hrs by sulforhodamine B assay; type: functional, cell-based; outline: as §1
# NCI-H322M = assay: Cytotoxicity against human NCI-H322M cells at 10 uM after 48 hrs by sulforhodamine B assay; type: functional, cell-based
# SNB-19 = assay: Cytotoxicity against human SNB19 cells at 10 uM after 48 hrs by sulforhodamine B assay; type: functional, cell-based; outline: as §1
# NCI/ADR-RES = assay: Cytotoxicity against human NCI-ADR-RES cells at 10 uM after 48 hrs by sulforhodamine B assay; type: functional, cell-based
# SF-539 = assay: Cytotoxicity against human SF539 cells at 10 uM after 48 hrs by sulforhodamine B assay; type: functional, cell-based
# A549 = assay: Cytotoxicity against human A549/ATCC cells at 10 uM after 48 hrs by sulforhodamine B assay; type: functional, cell-based
# [2] = target: T1, Aldo-keto reductase family 1 member C3 (Homo sapiens); assay: Inhibition of AKR1C3 in human HL60 cells assessed as potentiation of etoposide-induced cytotoxicity by measuring reduction in cell viability at 0.1 uM coincubated with etoposide at 1 uM after 72 hrs by MTS assay (reference value: 40%); type: cell-based
# Outline: (§2)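 HL-60 or KG1a cells were coincubated with inhibitor and etoposide for 72 h, then cell viability was read. Values are mean ± SD (n = 6). Treatments were compared with control by two-tailed t test.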
# OVCAR-4 = assay: Cytotoxicity against human OVCAR4 cells at 10 uM after 48 hrs by sulforhodamine B assay; type: functional, cell-based
# HL-60 = assay: Cytotoxicity against human HL60 cells assessed as reduction in cell viability up to 100 uM at 72 hrs by MTS assay; type: functional, cell-based
# Outline: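 HL-60 human acute promyelocytic leukemia cells exposed to AKR1C3 inhibitor alone, with no chemotherapeutic, over a range up to 100 μM. Lower working range was 0.1–1 μM. Read-out was cell viability relative to untreated control.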
# HOP-62 = assay: Cytotoxicity against human HOP62 cells at 10 uM after 48 hrs by sulforhodamine B assay; type: functional, cell-based
# KM12 = assay: Cytotoxicity against human KM12 cells at 10 uM after 48 hrs by sulforhodamine B assay; type: functional, cell-based
# NCI-H460 = assay: Cytotoxicity against human NCI-H460 cells at 10 uM after 48 hrs by sulforhodamine B assay; type: functional, cell-based
# MCF7 = assay: Cytotoxicity against human MCF7 cells at 10 uM after 48 hrs by sulforhodamine B assay; type: functional, cell-based
# HL-60(TB) = assay: Cytotoxicity against human HL-60(TB) cells at 10 uM after 48 hrs by sulforhodamine B assay; type: functional, cell-based
# Outline: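 Single-concentration (10 μM) test run within the National Cancer Institute 60 cancer cell line screen, with HL-60 as one panel member.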
# UO-31 = assay: Cytotoxicity against human UO31 cells at 10 uM after 48 hrs by sulforhodamine B assay; type: functional, cell-based; outline: as §1
# NCI-H23 = assay: Cytotoxicity against human NCI-H23 cells at 10 uM after 48 hrs by sulforhodamine B assay; type: functional, cell-based
# ACHN = assay: Cytotoxicity against human ACHN cells at 10 uM after 48 hrs by sulforhodamine B assay; type: functional, cell-based
# NCI-H226 = assay: Cytotoxicity against human NCI-H226 cells at 10 uM after 48 hrs by sulforhodamine B assay; type: functional, cell-based
# MDA-MB-231 = assay: Cytotoxicity against human MDA-MB-231 cells at 10 uM after 48 hrs by sulforhodamine B assay; type: functional, cell-based
# TK-10 = assay: Cytotoxicity against human TK10 cells at 10 uM after 48 hrs by sulforhodamine B assay; type: functional, cell-based; outline: as §1
# KG-1a = assay: Cytotoxicity against human KG1a cells expressing AKR1C3 assessed as reduction in cell viability at >25 uM at 72 hrs by MTS assay; type: functional, cell-based
# CAKI-1 = assay: Cytotoxicity against human Caki1 cells at 10 uM after 48 hrs by sulforhodamine B assay; type: functional, cell-based
# SF-268 = assay: Cytotoxicity against human SF268 cells at 10 uM after 48 hrs by sulforhodamine B assay; type: functional, cell-based
# HCT-15 = assay: Cytotoxicity against human HCT15 cells at 10 uM after 48 hrs by sulforhodamine B assay; type: functional, cell-based
# [3] = target: Aldo-keto reductase family 1 member C3 (Homo sapiens, UniProt P42330); assay: Inhibition of N-terminal His6-tagged human recombinant AKR1C3 in presence of NADPH by fluorescence assay
# [4] = target: T1, Aldo-keto reductase family 1 member C3 (Homo sapiens); assay: Inhibition of AKR1C3 in human KG1a cells assessed as potentiation of etoposide-induced cytotoxicity by measuring reduction in cell viability at 0.1 uM coincubated with etoposide at 1 uM after 72 hrs by MTS assay; type: cell-based; outline: as §2
# [5] = target: T1, Aldo-keto reductase family 1 member C3 (Homo sapiens); assay: Inhibition of AKR1C3 in human HL60 cells assessed as potentiation of etoposide-induced cytotoxicity by measuring reduction in cell viability at 0.1 uM coincubated with etoposide at 0.5 uM after 72 hrs by MTS assay (reference value: 20%); type: cell-based; outline: as §2
compound,measurement,setting,value
CC(C)=CCc1cc(/C=C/C(=O)O)ccc1OC(=O)CCc1ccccc1,Activity,SK-MEL-28,inactive
same,Activity,MDA-MB-468,inactive
same,Activity,OVCAR-5,inactive
same,Activity,PC-3,inactive
same,Activity,SNB-75,inactive
same,Activity,A498,inactive
same,Activity,UACC-257,inactive
same,Activity,OVCAR-8,inactive
same,Activity,K562,inactive
same,Activity,T47D,inactive
same,Activity,[1],80 to 95%
same,Activity,HCC 2998,inactive
same,Activity,SN12C,inactive
same,Activity,MOLT-4,inactive
same,Activity,HOP-92,inactive
same,Activity,Malme-3M,inactive
same,Activity,786-0,inactive
same,Activity,SF-295,inactive
same,Activity,UACC-62,inactive
same,Activity,CCRF-CEM,inactive
same,Activity,NCI-H522,inactive
same,Activity,OVCAR-3,inactive
same,Activity,SK-MEL-2,inactive
same,Activity,DU-145,inactive
same,Activity,MDA-MB-435,inactive
same,Activity,M14,inactive
same,Activity,LOX IMVI,inactive
same,Activity,SR,inactive
same,Activity,Hs-578T,inactive
same,Activity,U-251,inactive
same,Activity,IGROV-1,inactive
same,Activity,RXF 393,inactive
same,Activity,SK-MEL-5,inactive
same,Activity,RPMI-8226,inactive
same,Activity,COLO 205,inactive
same,Activity,HCT-116,inactive
same,Activity,SW-620,inactive
same,Activity,NCI-H322M,inactive
same,Activity,SNB-19,inactive
same,Activity,NCI/ADR-RES,inactive
same,Activity,SF-539,inactive
same,Activity,A549,inactive
same,Activity,[2],70%
same,Activity,OVCAR-4,inactive
same,Activity,HL-60,inactive
same,Activity,HOP-62,inactive
same,Activity,KM12,inactive
same,Activity,NCI-H460,inactive
same,Activity,MCF7,inactive
same,Activity,HL-60(TB),inactive
same,Activity,UO-31,inactive
same,Activity,NCI-H23,inactive
same,Activity,ACHN,inactive
same,Activity,NCI-H226,inactive
same,Activity,MDA-MB-231,inactive
same,Activity,TK-10,inactive
same,Activity,KG-1a,Active
same,Activity,CAKI-1,inactive
same,Activity,SF-268,inactive
same,Activity,HCT-15,inactive
C[C@@H]1C(O)=C(C(N)=O)C(=O)[C@@]2(O)C(O)=C3C(=O)c4c(O)cccc4[C@@](C)(O)[C@H]3C[C@@H]12,IC50,[3],0.501 µM
CC(C)=CCc1cc(/C=C/C(=O)O)ccc1NC(=O)CCc1ccccc1,Activity,[4],42%
same,Activity,[1],80 to 95%
same,Activity,[5],25%
same,Activity,[2],57%
same,Activity,HL-60,inactive
same,Activity,KG-1a,Active

# From ChEMBL document CHEMBL4428081, “Selective AKR1C3 Inhibitors Potentiate Chemotherapeutic Activity in Multiple Acute Myeloid Leukemia (AML) Cell Lines” (ACS Med Chem Lett, 2016)
